The results in this text go back to article PMC9064899 (The FEBS journal, 2021).

Test [1] addresses T1, UBIAD1 D112G (Homo sapiens, UniProt Q9Y5Z9, D112G).
T1 sequence (Q9Y5Z9 1-338 D112G): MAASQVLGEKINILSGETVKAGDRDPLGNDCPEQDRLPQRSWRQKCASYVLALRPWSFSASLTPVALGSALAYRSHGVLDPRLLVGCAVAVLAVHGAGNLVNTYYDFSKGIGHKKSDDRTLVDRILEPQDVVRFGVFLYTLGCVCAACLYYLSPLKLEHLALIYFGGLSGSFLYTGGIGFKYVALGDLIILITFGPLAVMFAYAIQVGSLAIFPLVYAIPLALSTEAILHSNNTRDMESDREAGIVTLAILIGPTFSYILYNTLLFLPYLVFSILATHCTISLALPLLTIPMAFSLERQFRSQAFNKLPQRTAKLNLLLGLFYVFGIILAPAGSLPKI
Put plainly: Cell-based UBIAD1 functional assay. In outline:
(§1)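 Wild-type or mutant human UBIAD1 in pCI-neo was transiently transfected into Ubiad1-knockout FIXgla-PC/HEK293 cells (DMEM/F12, 10% FBS). […] After 24 h, carboxylated FIXgla-PC in the medium was measured by ELISA. Activity was normalized to wild type (100%), and EC50 came from a curve fit. Mean ± SD, n=3 independent experiments.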

Test [2] addresses T2, UBIAD1 K181A (Homo sapiens, UniProt Q9Y5Z9, K181A).
T2 sequence (Q9Y5Z9 1-338 K181A): T1 sequence (Q9Y5Z9 1-338 D112G) with G112D, K181A
In words: Cell-based UBIAD1 functional assay. The essentials: as §1

Numbering of substitutions follows the chain as printed.

As usually defined, the EC50 is the concentration needed to bring the measured effect to its halfway point. For the compound `CC1=CC(=O)c2ccccc2C1=O` [vitamin K3, menadione], the EC50 in test [1] is 5.1 ± 0.8 nM; in test [2] it was 11.9 ± 0.4 nM. The “Vitamin K-dependent carboxylation Activity ± SD” value in test [1] (D112G, 1 μM vitamin K3) is 104.8 ± 3%; in test [2] (K181A, 1 μM vitamin K3), 101.7 ± 3%.
